Experiments:
Format in all cases: functional, Rattus norvegicus
[1] = Insulinotropic activity in RIN5F cells assessed as stimulation of glucose-dependent insulin secretion per ug of protein at 1 uM
Outline: (§1)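 Seeded at 0.2×10^6 cells/well, grown overnight to 80% confluence. PBS wash, then 40 min preincubation in Krebs-Ringer Hepes buffer (1.1 mM glucose, 0.5% BSA, pH 7.4). Supernatant insulin measured by rat insulin ELISA and normalized to total protein (pg/µg/h). n = 3, mean ± SD.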

[2] = Insulinotropic activity in RIN5F cells assessed as stimulation of glucose-dependent insulin secretion per ug of protein at 0.1 uM; outline: as §1
[3] = Insulinotropic activity in RIN5F cells assessed as stimulation of glucose-dependent insulin secretion per microgram of protein at 10 uM; outline: as §1

Structure (SMILES): CCc1[nH]c2ccc(Cl)cc2c1NC(=N)N
- Activity [1]: 19.5 pg/h
- Activity [2]: 15.8 pg/h
- Activity [3]: 35.2 pg/h

Structure (SMILES): N=C(N)Nc1c(C2CCCCC2)[nH]c2ncccc12
- Activity [1]: 12.5 pg/h
- Activity [2]: 10.2 pg/h
- Activity [3]: 14.5 pg/h

Structure (SMILES): CCCCNC(=O)NS(=O)(=O)c1ccc(C)cc1 [TOLBUTAMIDE]
- Activity [1]: 27.1 pg/h
- Activity [2]: 19.9 pg/h

Structure (SMILES): N=C(N)Nc1c(-c2ccccc2)[nH]c2ccccc12
- Activity [1]: 16.1 pg/h
- Activity [2]: 12.1 pg/h
- Activity [3]: 29.1 pg/h

Structure (SMILES): N=C(N)Nc1c(-c2ccccc2)[nH]c2ncc(Cl)cc12
- Activity [1]: 18.1 pg/h
- Activity [2]: 15.2 pg/h
- Activity [3]: 33.1 pg/h

Structure (SMILES): N=C(N)Nc1c[nH]c2ncccc12
- Activity [1]: 12.5 pg/h
- Activity [2]: 10.5 pg/h
- Activity [3]: 14.5 pg/h

Structure (SMILES): CCc1sc2ncc(Cl)cc2c1NC(=N)N
- Activity [1]: 17.8 pg/h
- Activity [2]: 14.8 pg/h
- Activity [3]: 31.5 pg/h

Structure (SMILES): N=C(N)Nc1c(Cc2ccccc2)[nH]c2ncc(Cl)cc12
- Activity [1]: 12.9 pg/h
- Activity [2]: 10.9 pg/h
- Activity [3]: 15 pg/h

Structure (SMILES): N=C(N)Nc1csc2ncc(Cl)cc12
- Activity [1]: 12.2 pg/h
- Activity [2]: 10.2 pg/h
- Activity [3]: 14.2 pg/h

Structure (SMILES): Cc1[nH]c2ncccc2c1NC(=N)N
- Activity [1]: 15.5 pg/h
- Activity [2]: 11.5 pg/h
- Activity [3]: 29.5 pg/h

Structure (SMILES): N=C(N)Nc1csc2ncccc12
- Activity [1]: 12.1 pg/h
- Activity [2]: 10.1 pg/h
- Activity [3]: 14.1 pg/h

Structure (SMILES): N=C(N)Nc1c(Cc2ccccc2)[nH]c2ccc(Cl)cc12
- Activity [1]: 13.2 pg/h
- Activity [2]: 11.2 pg/h
- Activity [3]: 15.4 pg/h

Structure (SMILES): N=C(N)Nc1c[nH]c2ncc(Cl)cc12
- Activity [1]: 12.5 pg/h
- Activity [2]: 10.5 pg/h
- Activity [3]: 14.6 pg/h

Structure (SMILES): N=C(N)Nc1c[nH]c2ccc(Cl)cc12
- Activity [1]: 13.2 pg/h
- Activity [2]: 11.1 pg/h
- Activity [3]: 15.5 pg/h

Structure (SMILES): N=C(N)Nc1c(-c2ccccc2)[nH]c2ccc(Cl)cc12
- Activity [1]: 19.5 pg/h
- Activity [2]: 15.9 pg/h
- Activity [3]: 35.5 pg/h

Structure (SMILES): Cc1[nH]c2ccccc2c1NC(=N)N
- Activity [1]: 16.1 pg/h
- Activity [2]: 12.1 pg/h
- Activity [3]: 30.1 pg/h

Structure (SMILES): Cc1[nH]c2ccc(Cl)cc2c1C1=NCCN1
- Activity [1]: 20.6 pg/h
- Activity [2]: 16.4 pg/h
- Activity [3]: 36.4 pg/h

Structure (SMILES): N=C(N)Nc1c(Cc2ccccc2)sc2ncc(Cl)cc12
- Activity [1]: 12.6 pg/h
- Activity [2]: 10.6 pg/h
- Activity [3]: 14.5 pg/h

Structure (SMILES): Cc1[nH]c2ccc(Cl)cc2c1NC(=N)N
- Activity [1]: 20.1 pg/h
- Activity [2]: 16.1 pg/h
- Activity [3]: 36 pg/h

Structure (SMILES): N=C(N)Nc1c(Cc2ccccc2)[nH]c2ccccc12
- Activity [1]: 13.1 pg/h
- Activity [2]: 11.1 pg/h
- Activity [3]: 15.1 pg/h

Structure (SMILES): N=C(N)Nc1c(C2CCCCC2)[nH]c2ccc(Cl)cc12
- Activity [1]: 13.2 pg/h
- Activity [2]: 11.2 pg/h
- Activity [3]: 15.9 pg/h

Structure (SMILES): CCc1[nH]c2ncc(Cl)cc2c1NC(=N)N
- Activity [1]: 18.1 pg/h
- Activity [2]: 15.1 pg/h
- Activity [3]: 33.1 pg/h

Structure (SMILES): Cc1sc2ncc(Cl)cc2c1NC(=N)N
- Activity [1]: 18.1 pg/h
- Activity [2]: 15.1 pg/h
- Activity [3]: 32.1 pg/h

Structure (SMILES): CCc1[nH]c2ncccc2c1NC(=N)N
- Activity [1]: 13 pg/h
- Activity [2]: 10.8 pg/h
- Activity [3]: 15 pg/h

Structure (SMILES): Cc1[nH]c2ncc(Cl)cc2c1NC(=N)N
- Activity [1]: 19.1 pg/h
- Activity [2]: 15.5 pg/h
- Activity [3]: 35.1 pg/h

Structure (SMILES): N=C(N)Nc1c[nH]c2ccccc12
- Activity [1]: 13 pg/h
- Activity [2]: 10.9 pg/h
- Activity [3]: 15 pg/h

Structure (SMILES): N=C(N)Nc1c(-c2ccccc2)sc2ncccc12
- Activity [1]: 15.1 pg/h
- Activity [2]: 11.1 pg/h
- Activity [3]: 27.9 pg/h

Structure (SMILES): N=C(N)Nc1c(C2CCCCC2)[nH]c2ncc(Cl)cc12
- Activity [1]: 13.1 pg/h
- Activity [2]: 10.8 pg/h
- Activity [3]: 15.1 pg/h

Structure (SMILES): N=C(N)Nc1c(C2CCCCC2)[nH]c2ccccc12
- Activity [1]: 13.1 pg/h
- Activity [2]: 10.9 pg/h
- Activity [3]: 15.1 pg/h

Structure (SMILES): N=C(N)Nc1c(C2CCCCC2)sc2ncccc12
- Activity [1]: 12.1 pg/h
- Activity [2]: 10.1 pg/h
- Activity [3]: 14.1 pg/h

Structure (SMILES): N=C(N)Nc1c(C2CCCCC2)sc2ncc(Cl)cc12
- Activity [1]: 12.5 pg/h
- Activity [2]: 10.5 pg/h
- Activity [3]: 14.5 pg/h

Structure (SMILES): N=C(N)Nc1c(-c2ccccc2)sc2ncc(Cl)cc12
- Activity [1]: 17.8 pg/h
- Activity [2]: 14.9 pg/h
- Activity [3]: 31.6 pg/h

Structure (SMILES): CCc1[nH]c2ccccc2c1NC(=N)N
- Activity [1]: 13.4 pg/h
- Activity [2]: 11.1 pg/h
- Activity [3]: 16.1 pg/h

Structure (SMILES): Cc1sc2ncccc2c1NC(=N)N
- Activity [1]: 15.1 pg/h
- Activity [2]: 11.1 pg/h
- Activity [3]: 29.1 pg/h

Structure (SMILES): N=C(N)Nc1c(Cc2ccccc2)[nH]c2ncccc12
- Activity [1]: 12.6 pg/h
- Activity [2]: 10.9 pg/h
- Activity [3]: 14.9 pg/h

Structure (SMILES): N=C(N)Nc1c(Cc2ccccc2)sc2ncccc12
- Activity [1]: 12.5 pg/h
- Activity [2]: 10.5 pg/h
- Activity [3]: 14.5 pg/h

Structure (SMILES): CCc1sc2ncccc2c1NC(=N)N
- Activity [1]: 12.6 pg/h
- Activity [2]: 10.6 pg/h
- Activity [3]: 14.6 pg/h

Structure (SMILES): N=C(N)Nc1c(-c2ccccc2)[nH]c2ncccc12
- Activity [1]: 15.5 pg/h
- Activity [2]: 11.5 pg/h
- Activity [3]: 28.5 pg/h

Reference: ChEMBL document CHEMBL1147883, “Design, synthesis, and biological evaluation of substituted-N-(thieno[2,3-b]pyridin-3-yl)-guanidines, N-(1H-pyrrolo[2,3-b]pyridin-3-yl)-guanidines, and N-(1H-indol-3-yl)-guanidines” (2007)
